The target of data set [1] is T1, Neutrophil elastase (Homo sapiens) (UniProt P08246).
T1 sequence (whole entry): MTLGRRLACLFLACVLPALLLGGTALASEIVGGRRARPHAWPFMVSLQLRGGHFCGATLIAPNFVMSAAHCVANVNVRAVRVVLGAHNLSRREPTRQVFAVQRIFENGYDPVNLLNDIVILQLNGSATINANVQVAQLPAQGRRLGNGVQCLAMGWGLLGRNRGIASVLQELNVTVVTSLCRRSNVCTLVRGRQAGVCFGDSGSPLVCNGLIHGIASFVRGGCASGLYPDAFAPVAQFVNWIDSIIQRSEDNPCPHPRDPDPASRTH
As to the kind of experiment: Inhibition of human neutrophil elastase after 15 mins.

Data set [2] in a line: Inhibition of chymotrypsin at 2.5 uM after 30 mins relative to control. The method, boiled down:
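Suc-Ala-Ala-Pro-Phe-AMC then added, fluorescence read at Ex 350/Em 460 nm. Inhibition given as percent of enzyme activity relative to the control sample.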

Data set [3] is described as follows: Inhibition of trypsin at 2.5 uM after 30 mins relative to control. The method, boiled down: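 Trypsin (final 2.5 nM) preincubated 30 min at 37 °C with 2.5 µM inhibitor in 0.1 M HEPES, 0.01 M CaCl2, pH 7.5. Bzl-Arg-AFC added, fluorescence read at Ex 380/Em 505 nm. Percent inhibition relative to the control sample.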
For data set [4], the system named is A549. Description: Cytotoxicity against human A549 cells at 500 uM after 48 hrs by MTT assay. The format is functional. Particulars: A549, 48 h. In short, it runs like this: (§1)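 A549 lung cancer cells kept at 37 °C, 5% CO2, harvested by trypsinization and PBS wash. Seeded 1 × 10^4 cells/well, attached overnight, then 48 h with inhibitor diluted in medium from DMSO stocks; DMSO-only controls. MTT absorbance at 570 nm, growth as percent of untreated control, mean ± one SD.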
For orientation: Tetrazolium assays rely on reduction of a dye to a coloured formazan, in cell work by metabolically active cells.

For data set [5], the system named is A549. Description: Cytotoxicity against human A549 cells at 250 uM after 48 hrs by MTT assay. The format is functional. Particulars: A549, 48 h. In short, it runs like this:
as §1

Data set [6] relates to A549. Description: Cytotoxicity against human A549 cells at 125 to 500 uM after 48 hrs by MTT assay. In kind it is functional. The method, boiled down:
as §1

Data set [7] can be described thus: Cytotoxicity against HGF at 250 uM after 48 hrs by MTT assay. The format is cell-based. The note with it: human, HGF cells; read-out: INH. The method, boiled down: (§2)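 Human gingival fibroblasts isolated from healthy gingival biopsies, grown in DMEM with 10% FBS, glutamine and penicillin/streptomycin at 37 °C, 5% CO2. Seeded 1 × 10^4 cells/well, attached overnight, then exposed 48 h to inhibitor diluted in medium from DMSO stocks; DMSO-only controls. MTT read at 570 nm, viability expressed as percent of untreated control.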

Data set [8] in a line: Cytotoxicity against HGF at 500 uM after 48 hrs by MTT assay. The format is cell-based. Particulars: human. In short, it runs like this:
as §2

Active and inactive are the calls of the source. The calls are words filed in the database; no cut-off is given here.

Consider `CSCC[C@H](NC(=O)OCc1ccccc1)C(=O)O[C@@H](CC(C)C)C(=O)N[C@H](C(C)C)P(=O)(Oc1ccc(SC)cc1)Oc1ccc(SC)cc1`, for which the kinact/Ki (second-order inactivation rate constant) in data set [1] turned out to be 4400 M⁻¹ s⁻¹. Moreover, the inhibition entry in data set [2] and in data set [3] was “inactive” throughout.

For `CSCC[C@H](NC(=O)OCc1ccccc1)C(=O)O[C@@H](CCc1ccccc1)C(=O)N[C@H](C(C)C)P(=O)(Oc1ccc(Cl)cc1)Oc1ccc(Cl)cc1`, the kinact/Ki (second-order inactivation rate constant) in data set [1] is 1620 M⁻¹ s⁻¹. In addition, the inhibition result in data set [2] and in data set [3] was “inactive” throughout.

Turning to `CSCC[C@H](NC(=O)OCc1ccccc1)C(=O)O[C@@H](CCSC)C(=O)N[C@H](C(C)C)P(=O)(Oc1ccc(SC)cc1)Oc1ccc(SC)cc1`, the kinact/Ki (second-order inactivation rate constant) in data set [1] worked out at 5900 M⁻¹ s⁻¹. In data set [2], the inhibition (usually the percentage by which the read-out fell short of the control) came to 14%. The inhibition result in data set [3] was “inactive”.

Consider `CSCC[C@H](NC(=O)OCc1ccccc1)C(=O)O[C@@H](CCc1ccccc1)C(=O)N[C@H](C(C)C)P(=O)(Oc1ccc(SC)cc1)Oc1ccc(SC)cc1`, for which, in data set [1], the kinact/Ki (second-order inactivation rate constant) was found to be 765 M⁻¹ s⁻¹. The inhibition entry in data set [2] and in data set [3] was “inactive” each time.

On to `CSCC[C@H](NC(=O)OCc1ccccc1)C(=O)O[C@H](C(=O)N[C@H](C(C)C)P(=O)(Oc1ccc(SC)cc1)Oc1ccc(SC)cc1)c1ccc(F)cc1`, for which the kinact/Ki (second-order inactivation rate constant) in data set [1] turned out to be 4850 M⁻¹ s⁻¹. Moreover, the inhibition entry in data set [2] and in data set [3] was “inactive” throughout.

Turning to `COc1ccc([C@H](OC(=O)[C@H](CCSC)NC(=O)OCc2ccccc2)C(=O)N[C@H](C(C)C)P(=O)(Oc2ccc(SC)cc2)Oc2ccc(SC)cc2)cc1OC`, in data set [1], the kinact/Ki (second-order inactivation rate constant) is 3800 M⁻¹ s⁻¹. The compound also yielded an inhibition in data set [2] of 22%. The inhibition entry in data set [3] is “inactive”.

Regarding `CCCCN(C(=O)CNC(=O)OCc1ccccc1)[C@@H](CC(C)C)C(=O)N[C@H](C(C)C)P(=O)(Oc1ccc(SC)cc1)Oc1ccc(SC)cc1`, the kinact/Ki (second-order inactivation rate constant) in data set [1] was 145 M⁻¹ s⁻¹. The inhibition result in data set [2] and in data set [3] was “inactive” in each case.

Turning to `COc1ccc([C@H](OC(=O)[C@H](CCSC)NC(=O)OCc2ccccc2)C(=O)N[C@H](C(C)C)P(=O)(Oc2ccc(Cl)cc2)Oc2ccc(Cl)cc2)cc1OC`, in data set [1], the kinact/Ki (second-order inactivation rate constant) was 165 M⁻¹ s⁻¹. This compound also gave an inhibition in data set [2] of 21%. In addition, the inhibition result in data set [3] is “inactive”.

Regarding `CCCCN(C(=O)CNC(=O)OCc1ccccc1)[C@@H](Cc1ccccc1)C(=O)N[C@H](C(C)C)P(=O)(Oc1ccc(SC)cc1)Oc1ccc(SC)cc1`, the kinact/Ki (second-order inactivation rate constant) in data set [1] came out at 1360 M⁻¹ s⁻¹. The inhibition in data set [2] came to 14%. For the same compound, the inhibition result in data set [3] was “inactive”.

On to `CCCCCC(=O)N1CCN([C@H](C(=O)N[C@H](C(C)C)P(=O)(Oc2ccc(SC)cc2)Oc2ccc(SC)cc2)c2ccc(F)cc2)CC1`, for which, in data set [1], the kinact/Ki (second-order inactivation rate constant) was 330 M⁻¹ s⁻¹. In addition, the inhibition entry in data set [2] and in data set [3] was “inactive” in each case.

On to `CCCCCC(=O)N1CCN([C@H](C(=O)N[C@H](C(C)C)P(=O)(Oc2ccc(SC)cc2)Oc2ccc(SC)cc2)c2ccc(OC)c(OC)c2)CC1`, for which the kinact/Ki (second-order inactivation rate constant) in data set [1] turned out to be 125 M⁻¹ s⁻¹. Moreover, the inhibition result in data set [2] and in data set [3] was “inactive” throughout.

Turning to `CCCCCC(=O)N1CCN([C@@H](CCSC)C(=O)N[C@H](C(C)C)P(=O)(Oc2ccc(SC)cc2)Oc2ccc(SC)cc2)CC1`, in data set [1], the kinact/Ki (second-order inactivation rate constant) came out at 140 M⁻¹ s⁻¹. For the same compound, the inhibition entry in data set [3] was “inactive”.

With `CCCCN(C(=O)CNC(=O)OCc1ccccc1)[C@H](C(=O)N[C@H](C(C)C)P(=O)(Oc1ccc(SC)cc1)Oc1ccc(SC)cc1)C(C)C`, the kinact/Ki (second-order inactivation rate constant) in data set [1] worked out at 495 M⁻¹ s⁻¹. The compound further came in with an inhibition in data set [2] of 8%. Also, the inhibition entry in data set [3] is “inactive”.

Consider `CCCCCC(=O)N1CCN([C@H](C(=O)N[C@H](C(C)C)P(=O)(Oc2ccc(SC)cc2)Oc2ccc(SC)cc2)c2ccc([N+](=O)[O-])cc2)CC1`, for which the kinact/Ki (second-order inactivation rate constant) in data set [1] was determined as 140 M⁻¹ s⁻¹. Further, the inhibition entry in data set [2] and in data set [3] was “inactive” in each case.

Regarding `CSCC[C@H](NC(=O)OCc1ccccc1)C(=O)O[C@H](C(=O)N[C@H](C(C)C)P(=O)(Oc1ccc(Cl)cc1)Oc1ccc(Cl)cc1)C(C)C`, in data set [1], the kinact/Ki (second-order inactivation rate constant) is 20500 M⁻¹ s⁻¹. The same compound had an inhibition in data set [2] of 15%. Also, the inhibition result in data set [3] is “inactive”.

Turning to `CSCC[C@H](NC(=O)OCc1ccccc1)C(=O)O[C@H](C(=O)N[C@H](C(C)C)P(=O)(Oc1ccc(Cl)cc1)Oc1ccc(Cl)cc1)c1ccc([N+](=O)[O-])cc1`, the kinact/Ki (second-order inactivation rate constant) in data set [1] was 165 M⁻¹ s⁻¹. In addition, the inhibition result in data set [2] and in data set [3] was “inactive” each time.

Regarding `CSCC[C@H](NC(=O)OCc1ccccc1)C(=O)O[C@@H](CC(C)C)C(=O)N[C@H](C(C)C)P(=O)(Oc1ccc(Cl)cc1)Oc1ccc(Cl)cc1`, the kinact/Ki (second-order inactivation rate constant) in data set [1] came to 7250 M⁻¹ s⁻¹. For the same compound, the inhibition entry in data set [2] and in data set [3] was “inactive” throughout. Also, at 500 µM the inhibition with A549 [4] was 75%.

Take `CSCC[C@H](NC(=O)OCc1ccccc1)C(=O)O[C@H](C(=O)N[C@H](C(C)C)P(=O)(Oc1ccc(Cl)cc1)Oc1ccc(Cl)cc1)c1ccc(F)cc1`: the kinact/Ki (second-order inactivation rate constant) in data set [1] amounted to 215 M⁻¹ s⁻¹. Further, the inhibition in data set [2] came out at 16%. Further, the inhibition result in data set [3] is “inactive”.

In the case of `CSCC[C@H](NC(=O)OCc1ccccc1)C(=O)O[C@@H](Cc1ccccc1)C(=O)N[C@H](C(C)C)P(=O)(Oc1ccc(Cl)cc1)Oc1ccc(Cl)cc1`, the kinact/Ki (second-order inactivation rate constant) in data set [1] was found to be 695 M⁻¹ s⁻¹. Further, the inhibition result in data set [2] and in data set [3] was “inactive” each time.

Take `CSCC[C@H](NC(=O)OCc1ccccc1)C(=O)O[C@H](C(=O)N[C@H](C(C)C)P(=O)(Oc1ccc(SC)cc1)Oc1ccc(SC)cc1)C(C)C`: in data set [1], the kinact/Ki (second-order inactivation rate constant) was determined as 5050 M⁻¹ s⁻¹. In addition, the inhibition in data set [2] came to 15%. Besides, the inhibition entry in data set [3] was “inactive”.

In the case of `CSCC[C@H](NC(=O)OCc1ccccc1)C(=O)O[C@H](C(=O)N[C@H](C(C)C)P(=O)(Oc1ccc(SC)cc1)Oc1ccc(SC)cc1)c1ccc([N+](=O)[O-])cc1`, in data set [1], the kinact/Ki (second-order inactivation rate constant) is 430 M⁻¹ s⁻¹. The inhibition result in data set [2] and in data set [3] was “inactive” throughout.

As for `CSCC[C@H](NC(=O)OCc1ccccc1)C(=O)O[C@@H](CCSC)C(=O)N[C@H](C(C)C)P(=O)(Oc1ccc(Cl)cc1)Oc1ccc(Cl)cc1`, the kinact/Ki (second-order inactivation rate constant) in data set [1] is 40100 M⁻¹ s⁻¹. For the same compound, the inhibition entry in data set [2] and in data set [3] was “inactive” throughout. Also, the inhibition at 250 µM with A549 [5] was determined as 25%. This compound also displayed an inhibition at 500 µM in the data set on A549 [4] of 60%.

For the compound `CCCCN(C(=O)CNC(=O)OCc1ccccc1)[C@@H](CCc1ccccc1)C(=O)N[C@H](C(C)C)P(=O)(Oc1ccc(SC)cc1)Oc1ccc(SC)cc1`, the kinact/Ki (second-order inactivation rate constant) in data set [1] amounted to 1420 M⁻¹ s⁻¹. In data set [2], the inhibition was found to be 15%. Also, the inhibition entry in data set [3] is “inactive”. For the same compound, in the data set on A549 [6], the “inhibition (INH)” value stood at 50%. Also, the cytotoxicity at 48 h, 250 µM in data set [7] worked out at 10%. Besides, in data set [8], the Activity entry is “Toxic”. The compound also showed an inhibition at 250 µM in the data set on A549 [5] of 70%.

With `CSCC[C@H](NC(=O)OCc1ccccc1)C(=O)O[C@@H](Cc1ccccc1)C(=O)N[C@H](C(C)C)P(=O)(Oc1ccc(SC)cc1)Oc1ccc(SC)cc1`, the kinact/Ki (second-order inactivation rate constant) in data set [1] worked out at 605 M⁻¹ s⁻¹. For the same compound, the inhibition result in data set [2] and in data set [3] was “inactive” each time.
